In the library only some 1.6% were active in any assay of this set; here they are far more common.
MT1-MMP act inh – blocks activation of human MT1-MMP; P50281; GFP/RFP ratio change, % at 20 µM; 360,000 compounds, 0.061% hits; HT1080 RFP-PRO-GFP cells, GFP/RFP ratio fluorescence, overnight; percent of plate control window, DMSO zero;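 active = GFP/RFP ratio change of at least 30% with cell ATP level not reduced by more than half and red fluorescence within 50% of control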
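Assay system – RFP-PRO-GFP reporter HT1080 cells · Compound dosing – single dose of 20 µM compound, 1% DMSO final · Incubation – overnight compound exposure at 37 °C · Measure – GFP/RFP fluorescence ratio · Benchmarks – DMSO wells and RFP-L50D-GFP cells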
ADAM10 inh – ADAM10 inhibition, QFRET primary screen; O14672; recombinant ADAM10, EDANS/DABCYL FRET peptide cleavage, 3 h; inhibition, % at 7 µM; 370,000 compounds, 0.62% hits; AID 720582;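 active = inhibition above a per-campaign cutoff equal to the mean of compounds falling between control-based bounds plus 3 SD, cut at about 20% in these data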;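 note: 0% = DMSO wells while the 100% control is not disclosed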
Tn7 DDE FP – disrupts Tn7 cyclic peptide binding to fibrin D-Dimer-E complex. 370,000 compounds, 0.13% hits. inhibition, % at 8.3 µM. FP displacement of FITC-Tn7 peptide from fibrin DD(E); 0% = median of compound wells per plate. P02675;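 active = inhibition above the mean of compounds falling within the control limits plus 3 SD of them, cut at about 14% in these data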;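 note: 0% = plate median of compound wells and 100% = 10 µM Aha-Tn7 peptide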
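Test system – human fibrin DD(E) · Times – 10 min preincubation, 3 h with tracer, room temperature · Detection – fluorescence polarization of the labelled Tn7 tracer · Measure – percent inhibition normalized to high-control wells · Benchmarks – high control wells with 10 µM unlabelled Aha-Tn7 peptide (full inhibition) · Repeats – singlicate testing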
ADAM17 inh – ADAM17 inhibition, QFRET primary screen. AID 720648. inhibition, % at 6.95 µM. 370,000 compounds, 0.83% hits. recombinant ADAM17, EDANS/DABCYL FRET peptide cleavage;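 active = inhibition above the mean of compounds lying between control limits plus 3 SD, set per campaign, cut at about 8.5% in these data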;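 note: 0% = DMSO-only wells as the low control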
Target sequence (P78536 215-824 limits assumed): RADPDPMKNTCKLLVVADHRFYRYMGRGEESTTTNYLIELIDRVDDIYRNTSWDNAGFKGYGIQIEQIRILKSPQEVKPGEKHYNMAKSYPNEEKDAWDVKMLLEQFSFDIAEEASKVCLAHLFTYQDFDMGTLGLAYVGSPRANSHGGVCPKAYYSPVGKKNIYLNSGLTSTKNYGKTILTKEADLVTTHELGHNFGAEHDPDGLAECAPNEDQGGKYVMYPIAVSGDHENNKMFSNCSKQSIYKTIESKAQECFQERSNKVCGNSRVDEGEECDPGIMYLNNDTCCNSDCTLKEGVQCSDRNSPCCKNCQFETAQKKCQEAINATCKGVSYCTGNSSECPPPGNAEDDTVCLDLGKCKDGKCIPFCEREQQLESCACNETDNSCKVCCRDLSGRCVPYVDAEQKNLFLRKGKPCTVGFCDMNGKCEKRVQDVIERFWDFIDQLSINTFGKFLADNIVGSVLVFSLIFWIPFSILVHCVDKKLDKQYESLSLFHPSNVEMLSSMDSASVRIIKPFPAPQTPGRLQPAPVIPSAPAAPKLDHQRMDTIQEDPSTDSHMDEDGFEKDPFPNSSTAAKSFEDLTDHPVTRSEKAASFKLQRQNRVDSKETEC
Tn6 DDE FP – inhibitors of Tn6 peptide binding to human fibrin DD(E). Fibrin DD(E) TRITC-Tn6 fluorescence polarization displacement. inhibition, % at 8.3 µM. 370,000 compounds, 0.21% hits;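 active = inhibition above a per-campaign cutoff: mean of compounds within control limits plus 3 SD, cut at about 15% in these data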;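 note: 0% = median of all compound wells on the plate and 100% = blocking peptide control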
ADAM10 counter – inhibits human ADAM10 in ADAM17 exosite counter-screen | shares compounds with ADAM17 inh | recombinant ADAM10, EDANS/DABCYL FRET peptide cleavage, 3 h | inhibition, % at 6.95 µM | 2,900 compounds, 47% hits | AID 743256;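 active = mean inhibition over the triplicate runs exceeds the activity threshold set in the earlier primary screen, cut at about 20% in these data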;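 note: 0% = DMSO wells and 100% = marimastat wells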
ADAM17 confirm – human ADAM17 inhibition, confirmation; shares compounds with ADAM17 inh; recombinant ADAM17, EDANS/DABCYL QFRET peptide cleavage; inhibition, % at 6.95 µM; 2,900 compounds, 65% hits; AID 743257;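 active = mean inhibition across replicates above the hit cutoff set in the primary screen, cut at about 8.5% in these data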;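 note: 0% = DMSO wells and 100% = marimastat wells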
* hit, by the source's call.

Results for CNC(=S)N1N=C(c2ccc(Br)cc2)CC1c1ccc(Br)cc1 (configuration not stated) ?
MT1-MMP act inh: -12; ADAM10 inh: 15; Tn7 DDE FP: -4; ADAM17 inh: 12*; Tn6 DDE FP: -14; ADAM10 counter: 27*; ADAM17 confirm: 17*

Results for O=C(Nc1ccc(Cl)cc1)N1CCCN(Cc2ccc(F)cc2)C1 ?
MT1-MMP act inh: 0; ADAM10 inh: 7; Tn7 DDE FP: -3; ADAM17 inh: 10*; Tn6 DDE FP: 4; ADAM10 counter: 13; ADAM17 confirm: 11*

How did Cc1ccc(-c2nnn(CCC(=O)N3CCCCC3C)n2)cc1 (configuration not stated) do in these assays?
MT1-MMP act inh: 0; ADAM10 inh: 6; Tn7 DDE FP: 1; ADAM17 inh: 9.5*; Tn6 DDE FP: -1; ADAM10 counter: 14; ADAM17 confirm: 7

What do the screens show for `C[C@@H]1CN([C@H](C)CO)C(=O)c2c(c3ccccc3n2C)-c2ccccc2CO[C@@H]1CN(C)C(=O)Nc1ccccc1C(F)(F)F`?
MT1-MMP act inh: 2; ADAM10 inh: 6; Tn7 DDE FP: -6; ADAM17 inh: 1; Tn6 DDE FP: 3

How did Cc1cccc(Nc2nc(N)c([N+](=O)[O-])c(N3CC(C)CC(C)C3)n2)c1 (configuration not stated) do in these assays?
MT1-MMP act inh: 2; ADAM10 inh: 20*; Tn7 DDE FP: 1; ADAM17 inh: 9.4*; Tn6 DDE FP: 3; ADAM10 counter: 31*; ADAM17 confirm: 17*

How did OC(c1ccccc1)(c1ccccc1)C1CCN(CCCNc2ccc(C(F)(F)F)cc2)CC1 do in these assays?
ADAM10 inh: 17; Tn7 DDE FP: -3; ADAM17 inh: 9.4*; Tn6 DDE FP: 5; ADAM10 counter: 20; ADAM17 confirm: 11*

How did CN(N)c1nc(C(F)(F)F)nc2ccccc12 do in these assays?
MT1-MMP act inh: -9; ADAM10 inh: -5; Tn7 DDE FP: 3; ADAM17 inh: -1; Tn6 DDE FP: -3

What do the screens show for `CC(=O)Nc1cccc(-c2ccnc3c2CC(C(=O)Nc2cccc(Oc4ccccc4)c2)O3)c1` (configuration not stated)?
MT1-MMP act inh: 3; ADAM10 inh: 18; Tn7 DDE FP: -4; ADAM17 inh: 7; Tn6 DDE FP: 5

How did Cc1cc(S(=O)(=O)N(Cc2ccc(F)cc2)CC2CCCO2)ccc1-n1cnnn1 (configuration not stated) do in these assays?
MT1-MMP act inh: 0; ADAM10 inh: -1; Tn7 DDE FP: 1; ADAM17 inh: -2; Tn6 DDE FP: 0

How did CCN(CC(O)CON=C1c2ccccc2-c2ccccc21)S(=O)(=O)c1ccc(C)cc1 (configuration not stated) do in these assays?
MT1-MMP act inh: -19; ADAM10 inh: 17; Tn7 DDE FP: 1; ADAM17 inh: 9.4*; Tn6 DDE FP: -9; ADAM10 counter: 22*; ADAM17 confirm: 17*

How did CCN1C(=O)C(CC(=O)Nc2ccc(OC)cc2)N(CCc2ccccc2)C1=S (configuration not stated) do in these assays?
MT1-MMP act inh: 4; ADAM10 inh: 13; Tn7 DDE FP: -5; ADAM17 inh: 7; Tn6 DDE FP: 7

How did CC(C)(C)c1ccc(-c2noc(CCC(=O)NC3CC3)n2)cc1 do in these assays?
ADAM10 inh: -4; Tn7 DDE FP: 2; ADAM17 inh: -5; Tn6 DDE FP: 0

Results for CCCC1CCC2(CC1)CCC2OC(=S)Nc1ccccc1Cl (configuration not stated) ?
ADAM10 inh: 2; Tn7 DDE FP: -10; ADAM17 inh: 0; Tn6 DDE FP: -3

How did C[C@H]1[C@@H](c2ccccc2)Oc2ccc(Cl)cc2S(=O)(=O)N1Cc1cccc(Cl)c1 do in these assays?
ADAM10 inh: -2; Tn7 DDE FP: 1; ADAM17 inh: -1; Tn6 DDE FP: 2

What do the screens show for `COc1ccc(NC(=O)c2cc(-c3cc(F)ccc3OC(C)C)n[nH]2)c(C)c1`?
MT1-MMP act inh: -5; ADAM10 inh: 2; Tn7 DDE FP: -6; ADAM17 inh: 1; Tn6 DDE FP: -5

How did CCCCCCCCN1CCS(=O)(=O)N(Cc2ccc(Cl)cc2)C(C(=O)OC)C1 (configuration not stated) do in these assays?
ADAM10 inh: -4; Tn7 DDE FP: 1; ADAM17 inh: -3; Tn6 DDE FP: -2

Results for O=C(c1ccc(F)cc1Cl)N(Cc1ccccn1)CC1CCCO1 (configuration not stated) ?
ADAM10 inh: 1; Tn7 DDE FP: -2; ADAM17 inh: -2; Tn6 DDE FP: -8

Results for CC(C)NC(=O)N(C)C[C@H]1Oc2ccc(NC(=O)Nc3ccc(C(F)(F)F)cc3)cc2C(=O)N([C@H](C)CO)C[C@@H]1C ?
MT1-MMP act inh: 4; ADAM10 inh: -1; Tn7 DDE FP: 3; ADAM17 inh: 1; Tn6 DDE FP: -7

Results for CC(c1cccs1)N(Cc1ccco1)C(=O)Nc1ccc(Cl)c(Cl)c1 (configuration not stated) ?
MT1-MMP act inh: -14; ADAM10 inh: 10; Tn7 DDE FP: -4; ADAM17 inh: 8.6*; Tn6 DDE FP: -3; ADAM10 counter: -1; ADAM17 confirm: 6

What do the screens show for `O[C@H](COc1ccc(Cl)cc1)CN1CCC(C(O)(c2ccccc2)c2ccccc2)CC1`?
ADAM10 inh: 7; Tn7 DDE FP: -2; ADAM17 inh: 2; Tn6 DDE FP: 1

What do the screens show for `COc1ccc(OC)c(NC(=O)c2cc(-c3ccc(F)cc3OC(C)C)n[nH]2)c1`?
MT1-MMP act inh: -2; ADAM10 inh: 17; Tn7 DDE FP: 3; ADAM17 inh: 8.8*; Tn6 DDE FP: -3; ADAM10 counter: 11; ADAM17 confirm: 9.3*

How did O=C(c1ccc(CSc2nc3ccncc3[nH]2)cc1)N1CCN(c2cccc(Cl)c2)CC1 do in these assays?
MT1-MMP act inh: -4; ADAM10 inh: 15; Tn7 DDE FP: -4; ADAM17 inh: 9.1*; Tn6 DDE FP: -3; ADAM10 counter: 28*; ADAM17 confirm: 15*

What do the screens show for `C#CCOCCOCCOCCNc1nc(N2CCN(C(=O)CCCCCCCCCCNC(=O)[C@H](CCCCN)n3cc(C)nn3)CC2)nc(N2CCN(C(=O)CCCCCCCCCCNC(=O)[C@@H]([C@H](C)O)n3cc(C)nn3)CC2)n1`?
MT1-MMP act inh: 3

From PubChem
